Measurements published in ChEMBL document CHEMBL1154676, “Synthetic mRNA splicing modulator compounds with in vivo antitumor activity” (J Med Chem, 2009).

Assays:
SNB-19 = assay: Growth inhibition of human SNB19 cells by sulforhodamine B assay; format: functional
SF-268 = assay: Growth inhibition of human SF268 cells by sulforhodamine B assay; format: functional
HCT-15 = assay: Growth inhibition of human HCT15 cells by sulforhodamine B assay; format: functional
HCT-116 = assay: Growth inhibition of human HCT116 cells by sulforhodamine B assay; format: functional
HCC 2998 = assay: Growth inhibition of human HCC2998 cells by sulforhodamine B assay; format: functional
NCI-H23 = assay: Growth inhibition of human NCI-H23 cells by sulforhodamine B assay; format: functional
HOP-62 = assay: Growth inhibition of human HOP62 cells by sulforhodamine B assay; format: functional
A549 = assay: Growth inhibition of human A549 cells by sulforhodamine B assay; format: functional
SR = assay: Growth inhibition of human SR cells by sulforhodamine B assay; format: functional
MOLT-4 [1] = assay: Growth inhibition of human MOLT4 cells by sulforhodamine B assay; format: functional
[2] = Cytotoxicity against HFF/tert2 after 72 hrs by XTT assay; parameters: species or system Homo sapiens
Procedure, shortened: (§1)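 Cells grown at 37 °C, 5% CO2; HFF in DMEM with 10% FBS, PrEC in prostate epithelial growth medium. Adherent lines seeded overnight, suspension lines same day; compounds diluted from DMSO stocks into media at various final concentrations, 72 h exposure. XTT reagent added 4 h, absorbance 490 nm (reference 690 nm). Growth as % of vehicle; IC50 from sigmoidal dose-response fit; mean ± SEM, three independent experiments.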

PrEC = assay: Cytotoxicity against human PrEC cells after 72 hrs by XTT assay; format: cell-based; procedure, shortened: as §1
[3] = Cytotoxicity against human BT-3 cells after 72 hrs by XTT assay; format: functional, cell-based; conditions: BT-3, 72 h; procedure, shortened: as §1
[4] = Cytotoxicity against human BT-12 cells after 72 hrs by XTT assay; format: functional, cell-based; conditions: BT-12, 72 h; procedure, shortened: as §1
[5] = Cytotoxicity against human SJ-GBM2 cells after 72 hrs by XTT assay; format: functional, cell-based; procedure, shortened: as §1
[6] = Cytotoxicity against human NB-EBc1 cells after 72 hrs by XTT assay; format: functional, cell-based; conditions: NB-EBc1, 72 h; procedure, shortened: as §1
[7] = Cytotoxicity against human NB1643 cells after 72 hrs by XTT assay; format: functional, cell-based; conditions: NB-1643, 72 h; procedure, shortened: as §1
MOLT-4 [8] = assay: Cytotoxicity against human MOLT4 cells after 72 hrs by XTT assay; format: functional, cell-based; conditions: MOLT-4, 72 h; procedure, shortened: as §1
SK-MEL-28 [9] = assay: Cytotoxicity against human SK-MEL-28 cells after 72 hrs by XTT assay; format: functional, cell-based; conditions: SK-MEL-28, 72 h; procedure, shortened: as §1
SK-MEL-2 = assay: Cytotoxicity against human SK-MEL-2 cells after 72 hrs by XTT assay; format: functional, cell-based; conditions: SK-MEL-2, 72 h; procedure, shortened: as §1
WiDr = assay: Cytotoxicity against human WiDr cells after 72 hrs by XTT assay; format: functional, cell-based; procedure, shortened: as §1
Mus musculus [10] = assay: Toxicity in NOD/SCID mouse assessed as phosphorus level at 5 to 50 mg/kg, iv and po for 5 days; format: organism-based; parameters: dose 5-50 mg/kg, route oral; conditions: in vivo, 120 h
Mus musculus [11] = assay: Toxicity in NOD/SCID mouse assessed as potassium level at 5 to 50 mg/kg, […]; format: organism-based; parameters: dose 5-50 mg/kg, route oral; conditions: in vivo, po, 120 h
Mus musculus [12] = assay: Toxicity in NOD/SCID mouse assessed as anemia at 5 to 50 mg/kg, iv and po for 5 days; format: organism-based; parameters: dose 5-50 mg/kg, route oral; conditions: in vivo, 120 h
Mus musculus [13] = assay: Toxicity in NOD/SCID mouse assessed as leukopenia at 5 to 50 mg/kg, […] for 5 days; format: organism-based; parameters: dose 5-50 mg/kg; conditions: in vivo, po, 120 h
Mus musculus [14] = assay: Toxicity in NOD/SCID mouse transplanted with human JeKo1 cells assessed as fatalities at 5 to 50 mg/kg, iv and po for 5 days; format: organism-based; parameters: dose 5-50 mg/kg, route oral; conditions: in vivo, 120 h
Mus musculus [15] = assay: Toxicity in NOD/SCID mouse assessed as creatinine level at 5 to 50 mg/kg, […] for 5 days; format: organism-based; parameters: dose 5-50 mg/kg; conditions: in vivo, po, 120 h
Mus musculus [16] = assay: Toxicity in NOD/SCID mouse assessed as calcium level at 5 to 50 mg/kg, iv and po for 5 days; format: organism-based; parameters: dose 5-50 mg/kg, route oral; conditions: in vivo, 120 h
[17] = Antitumor activity against human JeKo1 cells transplanted in NOD/SCID mouse assessed as tumor volume treated iv for 5 days relative to control; format: functional, JeKo-1
Procedure, shortened: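 Female NOD/SCID mice bearing JeKo-1 tumors transplanted day 1; IV dosing from day 4, daily for five days, at 5, 10, 25 or 50 mg/kg in 3.0% DMSO/6.5% Tween 80/5% glucose, 4 per group. Volume = (length × width²)/2, measured thrice weekly; T/C = median treated tumor volume ÷ median control volume.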

[18] = Growth inhibition of human MDA-MB-436 cells by sulforhodamine B assay; format: functional
Mus musculus [19] = assay: Toxicity in NOD/SCID mouse assessed as amylase level at 5 to 50 mg/kg, iv and po for 5 days; format: organism-based; parameters: dose 5-50 mg/kg, route oral; conditions: in vivo, 120 h
Mus musculus [20] = assay: Toxicity in NOD/SCID mouse assessed as change in alkaline phosphatase level at 5 to 50 mg/kg, iv and po for 5 days; format: organism-based; parameters: dose 5-50 mg/kg, route oral; conditions: in vivo, 120 h
Mus musculus [21] = assay: Toxicity in NOD/SCID mouse assessed as complete blood counts level at 5 to 50 mg/kg, […] for 5 days; format: organism-based; parameters: dose 5-50 mg/kg; conditions: in vivo, po, 120 h
T47D = assay: Growth inhibition of human T47D cells by sulforhodamine B assay; format: functional
PC-3 = assay: Growth inhibition of human PC3 cells by sulforhodamine B assay; format: functional
A498 = assay: Growth inhibition of human A498 cells by sulforhodamine B assay; format: functional
NCI/ADR-RES = assay: Growth inhibition of human NCI/ADR-RES cells by sulforhodamine B assay; format: functional
OVCAR-3 = assay: Growth inhibition of human OVCAR-3 cells by sulforhodamine B assay; format: functional
SK-MEL-5 = assay: Growth inhibition of human SK-MEL-5 cells by sulforhodamine B assay; format: functional
SK-MEL-28 [22] = assay: Growth inhibition of human SK-MEL-28 cells by sulforhodamine B assay; format: functional
[23] = read-out: Log10GI50 (converted)
[24] = read-out: Log10LC50 (converted)

## CC(/C=C/[C@@H]1C[C@]2(CO2)CC(C)(C)O1)=C\C[C@H]1CC[C@@H](NC(=O)/C=C\[C@H](C)OC(=O)C(C)C)CC1
SNB-19; [23]
  GI50: 2 µM
SNB-19; [24]
  CC50: > 100 µM
SNB-19; read-out: Log10TGI (converted)
  TGI: > 100 µM
SF-268; [23]
  GI50: 0.263 µM
SF-268; [24]
  CC50: > 100 µM
SF-268; read-out: Log10TGI (converted)
  TGI: > 100 µM
HCT-15; [23]
  GI50: 0.794 µM
HCT-15; [24]
  CC50: > 100 µM
HCT-15; read-out: Log10TGI (converted)
  TGI: 34.7 µM
HCT-116; [23]
  GI50: 0.0708 µM
HCT-116; [24]
  CC50: > 100 µM
HCT-116; read-out: Log10TGI (converted)
  TGI: > 100 µM
HCC 2998; [23]
  GI50: 3.47 µM
HCC 2998; [24]
  CC50: > 100 µM
HCC 2998; read-out: Log10TGI (converted)
  TGI: > 100 µM
NCI-H23; [23]
  GI50: 0.537 µM
NCI-H23; [24]
  CC50: > 100 µM
NCI-H23; read-out: Log10TGI (converted)
  TGI: 33.9 µM
HOP-62; [23]
  GI50: 0.457 µM
HOP-62; [24]
  CC50: > 100 µM
HOP-62; read-out: Log10TGI (converted)
  TGI: > 100 µM
A549; [23]
  GI50: 0.912 µM
A549; [24]
  CC50: > 100 µM
A549; read-out: Log10TGI (converted)
  TGI: > 100 µM
SR; [23]
  GI50: 0.0589 µM
SR; [24]
  CC50: > 100 µM
SR; read-out: Log10TGI (converted)
  TGI: 0.447 µM
MOLT-4 [1]; [23]
  GI50: 0.0479 µM
MOLT-4 [1]; [24]
  CC50: > 100 µM
MOLT-4 [1]; read-out: Log10TGI (converted)
  TGI: 5.62 µM
[2]
  IC50: 9.69 µM
PrEC
  IC50: 7.01 µM
[3]
  IC50: 4.41 µM
[4]
  IC50: 2.79 µM
[5]
  IC50: 0.9 µM
[6]
  IC50: 0.66 µM
[7]
  IC50: 0.23 µM
MOLT-4 [8]
  IC50: 0.08 µM
SK-MEL-28 [9]
  IC50: 0.55 µM
SK-MEL-2
  IC50: 0.29 µM
WiDr
  IC50: 0.91 µM
Mus musculus [10]
  Activity: Non-toxic
Mus musculus [11]
  Activity: Non-toxic
Mus musculus [12]
  Activity: Non-toxic
Mus musculus [13]
  Activity: Non-toxic
Mus musculus [14]
  Activity: Non-toxic
Mus musculus [15]
  Activity: Non-toxic
Mus musculus [16]
  Activity: Non-toxic
[17]
  T/C: <=42%
[18]; [23]
  GI50: 0.229 µM
[18]; [24]
  CC50: > 100 µM
[18]; read-out: Log10TGI (converted)
  TGI: 16.2 µM
Mus musculus [19]
  Activity: Non-toxic
Mus musculus [20]
  Activity: Non-toxic
Mus musculus [21]
  Activity: Non-toxic
T47D; [23]
  GI50: 0.389 µM
T47D; [24]
  CC50: > 100 µM
T47D; read-out: Log10TGI (converted)
  TGI: 14.5 µM
PC-3; [23]
  GI50: 0.479 µM
PC-3; [24]
  CC50: > 100 µM
PC-3; read-out: Log10TGI (converted)
  TGI: 38 µM
A498; [23]
  GI50: 3.39 µM
A498; [24]
  CC50: > 100 µM
A498; read-out: Log10TGI (converted)
  TGI: 74.1 µM
NCI/ADR-RES; [23]
  GI50: 0.501 µM
NCI/ADR-RES; [24]
  CC50: > 100 µM
NCI/ADR-RES; read-out: Log10TGI (converted)
  TGI: > 100 µM
OVCAR-3; [23]
  GI50: 0.229 µM
OVCAR-3; [24]
  CC50: > 100 µM
OVCAR-3; read-out: Log10TGI (converted)
  TGI: 3.47 µM
SK-MEL-5; [23]
  GI50: 0.316 µM
SK-MEL-5; [24]
  CC50: 10.2 µM
SK-MEL-5; read-out: Log10TGI (converted)
  TGI: 1.95 µM
SK-MEL-28 [22]; [23]
  GI50: 0.324 µM
SK-MEL-28 [22]; [24]
  CC50: > 100 µM
SK-MEL-28 [22]; read-out: Log10TGI (converted)
  TGI: 6.46 µM
